From ChEMBL document CHEMBL3596120, “Discovery of natural alkaloid bouchardatine as a novel inhibitor of adipogenesis/lipogenesis in 3T3-L1 adipocytes” (Bioorg Med Chem, 2015)
Calls of active or inactive are those of the source. No cut-off for these calls is given here.

Key:
[1] = Cytotoxicity against mouse 3T3L1 cells assessed effect on cell morphology at 1 to 50 uM incubated for 1 to 9 days by microscopy; type: cell-based; conditions: 3t3-l1, 50 µM
3T3-L1 [2] = experiment: Inhibition of adipogenesis in mouse 3T3L1 cells assessed as reduction in triglyceride content at 25 uM treated on day 0 to 6 by oil Red-O staining based microscopy; type: functional, cell-based
Method in brief: (§1)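 After 3T3-L1 differentiation (IBMX/dexamethasone/insulin induction, insulin, then basal medium), cells were PBS-washed and fixed in 4% formalin for 60 min. Stained with filtered Oil Red O for 30 min at room temperature and imaged at 40× objective. Dye eluted with isopropanol and read at 510 nm. Three independent experiments.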

3T3-L1 [3] = experiment: Inhibition of adipogenesis in mouse 3T3L1 cells assessed as reduction in triglyceride content at 1 to 50 uM by colorimetric assay; type: functional, cell-based
[4] = Reduction in PPARgamma protein expression in mouse 3T3L1 cells at 1 to 50 uM by Western blot method; type: functional, cell-based; conditions: 3T3-L1
Method in brief: (§2)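 3T3-L1 preadipocytes grown in DMEM with 10% FBS at 37 °C under 5% CO2. Differentiation starts 2 days post-confluence (day 0) with IBMX, 100 ng/mL dexamethasone and insulin for 3 d, then insulin in 10% FBS/DMEM for 3 d, then basic medium for 3 d. Compound is added on day 0 and renewed at day 3. Vehicle control receives the same volume of DMSO.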

HepG2 [5] = experiment: Cytotoxicity against human HepG2 cells at 1 to 100 uM by MTT assay; type: cell-based; conditions: hepg2, 100 µM
Method in brief: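 HepG2 cells seeded at 7 × 10^3 cells/well. After 24 h, treated with 1, 10, 25, 50 or 100 µM; DMSO vehicle control. After the set time, MTT at 0.5 mg/mL was added for 4 h at 37 °C. Formazan dissolved in DMSO and read at 490 nm. Run in triplicate.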

HepG2 [6] = experiment: Inhibition of oleic acid-induced adipogenesis in human HepG2 cells assessed as reduction in triglyceride content by colorimetric assay; type: functional, cell-based
Method in brief: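 HepG2 cells loaded with 0.5 mM oleic acid sodium, with or without compound. Lysed in 0.2% Triton X-100 in water and sonicated. TG measured colorimetrically and normalised to cellular protein. Blank: no oleate. Three independent experiments.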

3T3-L1 [7] = experiment: Inhibition of adipogenesis in mouse 3T3L1 cells assessed as reduction in triglyceride content at 25 uM treated on day 0 to 9 by oil Red-O staining based microscopy; type: functional, cell-based; method in brief: as §1
3T3-L1 [8] = experiment: Activation of AMPK in mouse 3T3L1 cells assessed as increase in ACC Ser79 phosphorylation at 25 uM after 9 days by Western blot method; type: cell-based
Method in brief: (§3)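 Mouse 3T3-L1 cells taken through the differentiation protocol, with compound or DMSO vehicle given from day 0 and renewed at day 3. Cells lysed on ice for 0.5 h in RIPA with PMSF, Na3VO4, NaF and protease inhibitors, then centrifuged at 12,000g. Lysates run on 12% SDS-PAGE and transferred to PVDF. Blots probed overnight at 4 °C and detected with HRP secondary. Bands quantified by optical density against GAPDH. Three independent experiments.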

3T3-L1 [9] = experiment: Inhibition of adipogenesis in mouse 3T3L1 cells assessed as reduction in triglyceride content at 25 uM treated on day 3 to 6 by oil Red-O staining based microscopy; type: functional, cell-based; method in brief: as §1
3T3-L1 [10] = experiment: Activation of AMPK in mouse 3T3L1 cells assessed as increase in ACC Ser79 phosphorylation at 1 to 50 uM after 9 days by Western blot method; type: cell-based; method in brief: as §3
3T3-L1 [11] = experiment: Inhibition of adipogenesis in mouse 3T3L1 cells assessed as reduction in cell finger ring diameter size at 1 to 50 uM by oil Red-O staining based microscopy; type: functional; method in brief: as §1
[12] = Reduction in PPARgamma mRNA expression in mouse 3T3L1 cells at 1 to 50 uM after 72 hrs by RT-PCR method; type: functional, cell-based; conditions: 3T3-L1; method in brief: as §2
3T3-L1 [13] = experiment: Reduction in AMPKalpha2 mRNA expression in mouse 3T3L1 cells at 25 uM after 24 hrs by RT-PCR method; type: functional, cell-based
[14] = Reduction in C/EBPdelta mRNA expression in mouse 3T3L1 cells at 25 uM by RT-PCR method; type: functional, cell-based; conditions: 3T3-L1, TDE = time-dependent effect; method in brief: as §2
[15] = Reduction in ACC protein expression in mouse 3T3L1 cells at 1 to 50 uM after 9 days by Western blot method; type: functional, cell-based; conditions: 3T3-L1; method in brief: as §3
3T3-L1 [16] = experiment: Inhibition of adipogenesis in mouse 3T3L1 cells assessed as reduction in triglyceride content at 25 uM treated on day 6 to 9 by colorimetric assay; type: functional; conditions: 3T3-L1, 144 h
3T3-L1 [17] = experiment: Inhibition of adipogenesis in mouse 3T3L1 cells assessed as reduction in cell size at 1 to 50 uM by oil Red-O staining based microscopy; type: functional; method in brief: as §1
[18] = Reduction in SREBP-1c protein expression in mouse 3T3L1 cells at 1 to 50 uM by Western blot method; type: functional, cell-based; conditions: 3T3-L1; method in brief: as §2
[19] = Reduction in FAS protein expression in mouse 3T3L1 cells at 1 to 50 uM after 9 days by Western blot method; type: functional, cell-based; conditions: 3T3-L1; method in brief: as §2
3T3-L1 [20] = experiment: Induction of cell cycle arrest in mouse 3T3L1 cells assessed as accumulation at G0/G1 phase at 25 uM after 24 hrs by flow cytometry (reference value: 42%); type: functional
[21] = Cytotoxicity against mouse 3T3L1 cells at 1 to 50 uM incubated for 1 to 9 days by LDH assay; type: cell-based; conditions: 3t3-l1, 50 µM
Method in brief: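 3T3-L1 adipocytes seeded at 7 × 10^3 cells/well, then treated 24 h later with DMSO vehicle as control. LDH in media and in cell lysates measured with a commercial kit. Cytotoxicity = LDH released into medium / maximal LDH release × 100. Maximum: […]. Blank: medium without cells.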

[22] = Reduction in C/EBPalpha protein expression in mouse 3T3L1 cells at 1 to 50 uM by Western blot method; type: functional, cell-based; conditions: 3T3-L1; method in brief: as §3
3T3-L1 [23] = experiment: Induction of cell cycle arrest in mouse 3T3L1 cells assessed as accumulation at G2/M phase at 1 to 50 uM by flow cytometry; type: functional, cell-based
3T3-L1 [24] = experiment: Induction of cell cycle arrest in mouse 3T3L1 cells assessed as accumulation at S phase at 25 uM after 24 hrs by flow cytometry (reference value: 18%); type: functional
3T3-L1 [25] = experiment: Inhibition of adipogenesis in mouse 3T3L1 cells assessed as reduction in lipid droplets at 1 to 50 uM by oil Red-O staining based microscopy; type: functional, cell-based; method in brief: as §1
3T3-L1 [26] = experiment: Inhibition of adipogenesis in mouse 3T3L1 cells assessed as reduction in lipid content at 25 uM by colorimetric assay; type: functional

O=Cc1c(-c2nc3ccccc3c(=O)[nH]2)[nH]c2ccccc12
Activity [1]: Non-toxic | inhibition (3T3-L1 [2]): Active | inhibition (3T3-L1 [3]): Dose-dependent effect | Activity [4]: Active | Activity (HepG2 [5]): Non-toxic | inhibition (HepG2 [6]): Dose-dependent effect | inhibition (3T3-L1 [7]): Active | Activity (3T3-L1 [8]): Active | inhibition (3T3-L1 [9]): Active | Activity (3T3-L1 [10]): Active | inhibition (3T3-L1 [11]): Active | Activity [12]: Active | Activity (3T3-L1 [13]): Active | Activity [14]: tde | Activity [15]: Active | inhibition at 25 µM (3T3-L1 [16]): < 10% | inhibition (3T3-L1 [17]): Active | Activity [18]: Active | Activity [19]: Active | Activity (3T3-L1 [20]): 40% | Activity [21]: Non-toxic | Activity [22]: Active | Activity (3T3-L1 [23]): Active | Activity (3T3-L1 [24]): 5% | inhibition (3T3-L1 [25]): Active | inhibition at 25 µM (3T3-L1 [26]): 50%
